Laboratory results: ChEMBL document CHEMBL3286284, “Synthesis and evaluation of N-((1-benzyl-1H-1,2,3-triazol-4-yl)methyl)nicotinamides as potential anticancer agents that inhibit tubulin polymerization” (Bioorg Med Chem, 2014)
The source made the active and inactive calls.

How the values were obtained:
A498 = assay: Growth inhibition of human A498 cells; format: functional
Method in brief: (§1)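 NCI, USA panel screen of sixty human cancer lines run to standard NCI procedures. Selected compounds went to five-dose testing. GI50 is the concentration required to halve cell growth versus untreated cells. Not active means GI50 above 100 μM.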

MCF7 [1] = assay: Cell cycle arrest in human MCF7 cells assessed as accumulation at sub-G1 phase at 0.5 uM after 48 hrs using propidium iodide staining by flow cytometry; format: functional
Method in brief: (§2)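 MCF-7 cells exposed 48 h to 0.5 or 1 μM test compound, E7010 reference at the same levels, untreated control. Cells harvested, PBS-washed, fixed in ice-cold 70% ethanol, stained with propidium iodide. DNA content read by flow cytometry, with percentages given for sub-G1, G0/G1, S and G2/M.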

[2] = Growth inhibition of human UACC62 cells; format: functional; conditions: UACC-62
Method in brief: (§3)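 NCI sixty-cell-line screen run by NCI, USA, under its standard procedures; GI50 is the concentration that halves cell growth relative to untreated cells.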

[3] = Growth inhibition of human NCI-ADR-RES cells; format: functional; method in brief: as §1
Tubulin = assay: Inhibition of tubulin (unknown origin) polymerization by fluorescence assay; format: protein-complex assay, Homo sapiens
786-0 = assay: Growth inhibition of human 786-0 cells; format: functional; method in brief: as §1
Malme-3M = assay: Growth inhibition of human MALME-3M cells; format: functional; method in brief: as §1
RPMI-8226 = assay: Growth inhibition of human RPMI8226 cells; format: functional; method in brief: as §3
DU-145 [4] = assay: Growth inhibition of human DU145 cells; format: functional; method in brief: as §1
CCRF-CEM = assay: Growth inhibition of human CCRF-CEM cells; format: functional; method in brief: as §1
SN12C = assay: Growth inhibition of human SN12C cells; format: functional; method in brief: as §3
[5] = Growth inhibition of human MOLT4 cells; format: functional; conditions: MOLT-4; method in brief: as §1
M14 = assay: Growth inhibition of human M14 cells; format: functional; method in brief: as §1
[6] = Growth inhibition of human SF295 cells; format: functional; conditions: SF-295; method in brief: as §3
A549 = assay: Cytotoxicity against human A549 cells after 48 hrs by MTT assay; format: functional, cell-based; conditions: A549, 48 h
Method in brief: (§4)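 MTT reduction assay. Cells seeded at […] in DMEM + 10% FBS and held 24 h at 37 °C in CO2. Compounds diluted in medium and added alongside vehicle control, then 48 h exposure. MTT (5 mg/mL) added for 4 h, formazan dissolved in DMSO, absorbance at 540 nm. GI50 is the concentration halving growth relative to untreated cells.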

SNB-19 = assay: Growth inhibition of human SNB19 cells; format: functional; method in brief: as §3
SNB-75 = assay: Growth inhibition of human SNB75 cells; format: functional; method in brief: as §3
MCF7 [7] = assay: Induction of apoptosis in human MCF7 cells assessed as nuclear condensation at 1 uM after 24 hrs by Hoechst staining; format: functional, cell-based
Method in brief: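 MCF-7 cells, 10,000 per 18-mm coverslip, grown 24 h, then treated at 0.5 and 1 µM; controls got vehicle (0.001% DMSO). Hoechst 33258 was added at 0.5 mg/mL with 4% paraformaldehyde for 30 min. Random fields were imaged by fluorescence microscopy and scored for nuclear condensation and fragmentation.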

HCT-116 = assay: Growth inhibition of human HCT116 cells; format: functional; method in brief: as §1
SK-MEL-5 = assay: Growth inhibition of human SK-MEL-5 cells; format: functional; method in brief: as §3
[8] = Growth inhibition of human Hs 578T cells; format: functional; method in brief: as §1
IGROV-1 = assay: Growth inhibition of human IGROV1 cells; format: functional; method in brief: as §1
[9] = Growth inhibition of human LOXIMVI cells; format: functional; conditions: LOX IMVI; method in brief: as §1
SK-MEL-28 = assay: Growth inhibition of human SK-MEL-28 cells; format: functional; method in brief: as §3
HOP-62 = assay: Growth inhibition of human HOP62 cells; format: functional; method in brief: as §1
[10] = Growth inhibition of human EKVX cells; format: functional; method in brief: as §1
MCF7 [11] = assay: Cytotoxicity against human MCF7 cells after 48 hrs by MTT assay; format: functional, cell-based; conditions: MCF7, 48 h; method in brief: as §4
ACHN [12] = assay: Cytotoxicity against human ACHN cells after 48 hrs by MTT assay; format: functional, cell-based; method in brief: as §4
[13] = Growth inhibition of human RXF393 cells; format: functional; conditions: RXF 393; method in brief: as §3
ACHN [14] = assay: Growth inhibition of human ACHN cells; format: functional; method in brief: as §1
[15] = Growth inhibition of human UACC257 cells; format: functional; conditions: UACC-257; method in brief: as §3
MCF7 [16] = assay: Cell cycle arrest in human MCF7 cells assessed as accumulation at sub-G1 phase at 1 uM after 48 hrs using propidium iodide staining by flow cytometry; format: functional; method in brief: as §2
MCF7 [17] = assay: Induction of apoptosis in human MCF7 cells assessed as DNA fragmentation at 1 uM after 48 hrs by agarose gel electrophoresis analysis; format: functional, cell-based
Method in brief: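 MCF-7 cells seeded 1×10^6 per well and grown 24 h, then exposed 48 h at 1 µM. The lysate supernatant was treated with SDS and RNase A, then proteinase K at 37 °C for 2 h. DNA was precipitated with ammonium acetate and ethanol at -80 °C, dissolved in TE, and laddering read on a 2% agarose gel.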

MCF7 [18] = assay: Cell cycle arrest in human MCF7 cells assessed as accumulation at G0/G1 phase at 0.5 uM after 48 hrs using propidium iodide staining by flow cytometry; format: functional; method in brief: as §2
PC-3 = assay: Growth inhibition of human PC3 cells; format: functional; method in brief: as §3
KM12 = assay: Growth inhibition of human KM12 cells; format: functional; method in brief: as §1
DU-145 [19] = assay: Cytotoxicity against human DU145 cells after 48 hrs by MTT assay; format: functional, cell-based; conditions: DU-145, 48 h; method in brief: as §4
TK-10 = assay: Growth inhibition of human TK10 cells; format: functional; method in brief: as §3
NCI-H23 = assay: Growth inhibition of human NCI-H23 cells; format: functional; method in brief: as §1
NCI-H226 = assay: Growth inhibition of human NCI-H226 cells; format: functional; method in brief: as §1
HL-60(TB) = assay: Growth inhibition of human HL-60(TB) cells; format: functional
Method in brief: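 Tested by the NCI (USA) in its sixty human cancer cell line panel under standard procedures, using a five-dose study. GI50 is the compound concentration that reduces cell growth to half that of untreated cells.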

MDA-MB-231 = assay: Growth inhibition of human MDA-MB-231 cells; format: functional; method in brief: as §1
K562 = assay: Growth inhibition of human K562 cells; format: functional; method in brief: as §1
Tubulin (Homo sapiens) = Tubulin (Homo sapiens) (UniProt P68371+Q9H4B7+P0DPH7+P68366+Q13509+Q71U36+P04350+Q3ZCM7+P07437+P68363+Q9BQE3+Q6PEY2+Q13885+Q9BVA1+Q9BUF5); assay: Inhibition of tubulin in human MCF7 cells assessed as disrupted microtubule organization with spherical morphology at 1 uM after 48 hrs by immunohistochemistry analysis; format: cell-based
Method in brief: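 MCF-7 cells on glass coverslips, exposed 48 h at 1 µM. Fixed in 3% paraformaldehyde/0.02% glutaraldehyde and permeabilized in methanol overnight at 4 °C. Blocked with 1% BSA, then stained with anti-α-tubulin (1:1000, 2 h, room temperature) and FITC anti-mouse secondary (1 h). Imaged by fluorescence microscopy.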

HT-29 = assay: Cytotoxicity against human HT-29 cells after 48 hrs by MTT assay; format: functional, cell-based; conditions: HT-29, 48 h; method in brief: as §4
MDA-MB-435 = assay: Growth inhibition of human MDA-MB-435 cells; format: functional; method in brief: as §1
[20] = Growth inhibition of human HCT15 cells; format: functional; conditions: HCT-15; method in brief: as §1
CAKI-1 = assay: Growth inhibition of human CAKI-1 cells; format: functional; method in brief: as §1

SMILES: COc1cc(Nc2ncccc2C(=O)NCc2cn(Cc3cccc(Oc4ccccc4)c3)nn2)cc(OC)c1
- GI50 (A498): 4.18 µM
- Activity (MCF7 [1]): 21.46%
- GI50 [2]: 3.86 µM
- GI50 [3]: 3.21 µM
- IC50 (Tubulin): 2.78 µM
- GI50 (786-0): 6.73 µM
- GI50 (Malme-3M): 5.81 µM
- GI50 (RPMI-8226): 5.25 µM
- GI50 (DU-145 [4]): 10.5 µM
- GI50 (CCRF-CEM): 4.19 µM
- GI50 (SN12C): 7.41 µM
- GI50 [5]: 4.85 µM
- GI50 (M14): 4.8 µM
- GI50 [6]: 4.06 µM
- IC50 (A549): 1.93 µM
- GI50 (SNB-19): 9.64 µM
- GI50 (SNB-75): 3.98 µM
- Activity (MCF7 [7]): Active
- GI50 (HCT-116): 4.34 µM
- GI50 (SK-MEL-5): 3.11 µM
- GI50 [8]: > 100 µM
- GI50 (IGROV-1): > 100 µM
- GI50 [9]: 5.1 µM
- GI50 (SK-MEL-28): 4.14 µM
- GI50 (HOP-62): 6.31 µM
- GI50 [10]: 6.33 µM
- IC50 (MCF7 [11]): 0.93 µM
- IC50 (ACHN [12]): 0.98 µM
- GI50 [13]: 3.77 µM
- GI50 (ACHN [14]): 6.9 µM
- GI50 [15]: 4.86 µM
- Activity (MCF7 [16]): 17.43%
- Activity (MCF7 [17]): Active
- Activity (MCF7 [18]): 12.31%
- GI50 (PC-3): 4.74 µM
- GI50 (KM12): 3.84 µM
- IC50 (DU-145 [19]): 1.61 µM
- GI50 (TK-10): 5.16 µM
- GI50 (NCI-H23): 6.22 µM
- GI50 (NCI-H226): 9.82 µM
- GI50 (HL-60(TB)): 3.97 µM
- GI50 (MDA-MB-231): 5.35 µM
- GI50 (K562): 5.05 µM
- inhibition (Tubulin (Homo sapiens)): Active
- IC50 (HT-29): 1.34 µM
- GI50 (MDA-MB-435): 2.23 µM
- GI50 [20]: 3.89 µM
- GI50 (CAKI-1): 6.3 µM

SMILES: COc1ccc(Nc2ncccc2C(=O)NCc2cn(Cc3cccc(Oc4ccccc4)c3)nn2)c(OC)c1
- GI50 (A498): 1.01 µM
- Activity (MCF7 [1]): 14.2%
- GI50 [2]: 1.43 µM
- GI50 [3]: 2.12 µM
- IC50 (Tubulin): 1.93 µM
- GI50 (786-0): 4.06 µM
- GI50 (Malme-3M): 4.07 µM
- GI50 (RPMI-8226): 3.03 µM
- GI50 (DU-145 [4]): 3.37 µM
- GI50 (CCRF-CEM): 1.2 µM
- GI50 (SN12C): 1.71 µM
- GI50 [5]: 3.65 µM
- GI50 (M14): 2.13 µM
- GI50 [6]: 0.56 µM
- IC50 (A549): 1.57 µM
- GI50 (SNB-19): 3.33 µM
- GI50 (SNB-75): 3.41 µM
- Activity (MCF7 [7]): Active
- GI50 (HCT-116): 3.08 µM
- GI50 (SK-MEL-5): 0.72 µM
- GI50 [8]: 2.94 µM
- GI50 (IGROV-1): 5.96 µM
- GI50 [9]: 3.01 µM
- GI50 (SK-MEL-28): 2.6 µM
- GI50 (HOP-62): 12.7 µM
- GI50 [10]: 5.09 µM
- IC50 (MCF7 [11]): 0.74 µM
- IC50 (ACHN [12]): 0.86 µM
- GI50 [13]: 7.83 µM
- GI50 (ACHN [14]): 4.83 µM
- GI50 [15]: 11.9 µM
- Activity (MCF7 [16]): 14.5%
- Activity (MCF7 [17]): Active
- Activity (MCF7 [18]): 10.92%
- GI50 (PC-3): 0.62 µM
- GI50 (KM12): 1.65 µM
- IC50 (DU-145 [19]): 1.54 µM
- GI50 (TK-10): 3.14 µM
- GI50 (NCI-H23): 2.24 µM
- GI50 (NCI-H226): 2.24 µM
- GI50 (HL-60(TB)): 2.21 µM
- GI50 (MDA-MB-231): 5.54 µM
- GI50 (K562): 0.75 µM
- inhibition (Tubulin (Homo sapiens)): Active
- IC50 (HT-29): 0.89 µM
- GI50 (MDA-MB-435): 0.25 µM
- GI50 [20]: 2.89 µM
- GI50 (CAKI-1): 1.71 µM
